Measurements collected from several papers.
Target: Dual specificity mitogen-activated protein kinase kinase 2 (MAP2K2, Homo sapiens, UniProt P36507)

| SMILES | test | conditions | endpoint | result |
| --- | --- | --- | --- | --- |
| CC(C)(C)c1cc(C=C(C#N)C#N)cc(Br)c1O | enzyme activity, inhibitor | 0.5 µM | remaining activity | 85.8% |
| COc1cc(Nc2ncc(F)c(Nc3ccc4c(n3)NC(=O)C(C)(C)O4)n2)cc(OC)c1OC | binding, competition with immobilised ligand | 10 µM | inhibition | 87% |
| O=c1[nH]c2ccccc2n1C1CCN(Cc2ccc(-c3[nH]c4cc5ncnc5cc4nc3-c3ccccc3)cc2)CC1 | cell-free assay | 0.5 µM | remaining signal | 86.6% |
| Nc1ncc(-c2nc(N3CCOCC3)nc(N3CCOCC3)n2)c(C(F)F)n1 | binding, competition with immobilised ligand | 10 µM | remaining binding | 77% |
| Cn1cncc1[C@@](O)(COc1ccc(C#N)cc1-c1ccc(OC(F)(F)F)cc1)c1ccc(C#N)cc1 | cell-free assay, competition with immobilised ligand | 1 µM | remaining binding | 74% |
| Cc1nn(C)cc1-c1nc2c(N3CCN(Cc4ccc(Cl)cc4)CC3)c(Cl)cnc2[nH]1 | binding, competition with immobilised ligand | 1 µM | remaining binding | 100% |
| Cn1cc(-c2cc(F)cc(N3CCn4c(cc5c4CCCC5)C3=O)c2CO)cc(Nc2ccc(N3CCN(C4COC4)CC3)cn2)c1=O | enzyme activity, inhibitor | 0.1 µM | inhibition | 11% |
| COc1ncccc1-c1cnn2ccc(N3CCN(C(=O)OC(C)C)CC3)nc12 | binding, competition with immobilised ligand | 1 µM | remaining binding | 91% |
| Cn1cc(-c2cccc(N3CCc4c(sc5c4CC(C)(C)C5)C3=O)c2CO)cc(Nc2ccncn2)c1=O | enzyme activity, inhibitor | 1 µM | inhibition | 5% |
| N#CC1(c2ccccn2)CCN(Cc2cc(C(=O)O)c(=O)n3ccccc23)CC1 | cell-free assay, competition with immobilised ligand | 1 µM | remaining binding | 100% |
